Laboratory results from ChEMBL document CHEMBL4020804, “Minor phenolics from Angelica keiskei and their proliferative effects on Hep3B cells” (Bioorg Med Chem Lett, 2017).

Legend:
[1] = system: Hep 3B2; experiment: Proliferative activity against human Hep3B cells assessed as cell viability at 0.1 uM after 4 days by cell counting method relative to control; format: functional; conditions: 96 h, read-out: Activity
Outline: (§1)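 Hep3B kept in DMEM/10% FBS, 37°C, 5% CO2, then seeded at 1×10^5 cells/ml in medium containing compound (0.1–100 μM; DMSO-only control) in monolayer. Cells were checked daily by microscope for attachment and morphology, and counted after 4 days, in triplicate, in three independent experiments. Counts are given as % of the 0 μM group.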

[2] = system: Hep 3B2; experiment: Proliferative activity against human Hep3B cells assessed as cell viability at 1 uM after 4 days by cell counting method relative to control; format: functional; conditions: 96 h, read-out: Activity; outline: as §1
[3] = system: Hep 3B2; experiment: Proliferative activity against human Hep3B cells assessed as cell viability at 10 uM after 4 days by cell counting method relative to control; format: functional; conditions: 96 h, read-out: Activity; outline: as §1
[4] = system: Hep 3B2; experiment: Proliferative activity against human Hep3B cells assessed as cell viability at 100 uM after 4 days by cell counting method relative to control; format: functional; conditions: 96 h, read-out: Activity; outline: as §1
[5] = system: Hep 3B2; experiment: Proliferative activity against human Hep3B cells assessed as cell viability after 4 days by cell counting method; format: functional, cell-based; outline: as §1
[6] = system: Hep 3B2; experiment: Cytoprotective activity against GOX-induced oxidative stress in human Hep3B cells assessed as cell survival at 0.1 uM treated for 5 hrs with 15 mU/ml GOX challenge by MTT assay (reference value: 41.51 +/- 1.39%); format: functional; conditions: read-out: Survival
[7] = system: Hep 3B2; experiment: Cytoprotective activity against GOX-induced oxidative stress in human Hep3B cells assessed as cell survival at 100 uM treated for 5 hrs with 15 mU/ml GOX challenge by MTT assay (reference value: 41.51 +/- 1.39%); format: functional; conditions: read-out: Survival
[8] = system: Hep 3B2; experiment: Cytoprotective activity against GOX-induced oxidative stress in human Hep3B cells assessed as cell survival at 1 uM treated for 5 hrs with 15 mU/ml GOX challenge by MTT assay (reference value: 41.51 +/- 1.39%); format: functional; conditions: read-out: Survival
[9] = system: Hep 3B2; experiment: Cytoprotective activity against GOX-induced oxidative stress in human Hep3B cells assessed as cell survival at 10 uM treated for 5 hrs with 15 mU/ml GOX challenge by MTT assay (reference value: 41.51 +/- 1.39%); format: functional; conditions: read-out: Survival
[10] = system: NIH3T3; experiment: Cytoprotective activity against GOX-induced oxidative stress in mouse NIH/3T3 cells assessed as cell survival at 0.1 uM treated for 5 hrs with 15 mU/ml GOX challenge by MTT assay (reference value: 42.71 +/- 2.10%); format: functional; conditions: NIH3T3, 5 h, read-out: Survival
[11] = system: Hep 3B2; experiment: Cytoprotective activity against GOX-induced oxidative stress in human Hep3B cells assessed as increase in cell survival treated for 5 hrs with 15 mU/ml GOX challenge by MTT assay; format: functional, cell-based
Outline: (§2)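 Cells plated at 7×10^4 per well; next day exposed for 5 h to compound (0.1–100 μM) with 15 mU/ml glucose oxidase in growth medium. Viability expressed relative to GOX-free cells; α-tocopherol positive control.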

[12] = system: NIH3T3; experiment: Cytoprotective activity against GOX-induced oxidative stress in mouse NIH/3T3 cells assessed as cell survival at 1 uM treated for 5 hrs with 15 mU/ml GOX challenge by MTT assay (reference value: 42.71 +/- 2.10%); format: functional; conditions: NIH3T3, 5 h, read-out: Survival
[13] = system: NIH3T3; experiment: Cytoprotective activity against GOX-induced oxidative stress in mouse NIH/3T3 cells assessed as cell survival at 10 uM treated for 5 hrs with 15 mU/ml GOX challenge by MTT assay (reference value: 42.71 +/- 2.10%); format: functional; conditions: NIH3T3, 5 h, read-out: Survival
[14] = system: NIH3T3; experiment: Cytoprotective activity against GOX-induced oxidative stress in mouse NIH/3T3 cells assessed as cell survival at 100 uM treated for 5 hrs with 15 mU/ml GOX challenge by MTT assay (reference value: 42.71 +/- 2.10%); format: functional; conditions: NIH3T3, 5 h, read-out: Survival
[15] = system: NIH3T3; experiment: Cytoprotective activity against GOX-induced oxidative stress in mouse NIH/3T3 cells assessed as increase in cell survival treated for 5 hrs with 15 mU/ml GOX challenge by MTT assay; format: functional, cell-based; outline: as §2
[16] = system: Hep 3B2; experiment: Cytoprotective activity against GOX-induced cytotoxicity in human Hep3B cells assessed as LDH release at 0.1 uM treated for 5 hrs with 15 mU/ml GOX challenge by spectrophotometric method (reference value: 60.94 +/- 1.18%); format: functional
[17] = system: Hep 3B2; experiment: Cytoprotective activity against GOX-induced cytotoxicity in human Hep3B cells assessed as LDH release at 1 uM treated for 5 hrs with 15 mU/ml GOX challenge by spectrophotometric method (reference value: 60.94 +/- 1.18%); format: functional
[18] = system: Hep 3B2; experiment: Cytoprotective activity against GOX-induced cytotoxicity in human Hep3B cells assessed as LDH release at 10 uM treated for 5 hrs with 15 mU/ml GOX challenge by spectrophotometric method (reference value: 60.94 +/- 1.18%); format: functional
[19] = system: Hep 3B2; experiment: Cytoprotective activity against GOX-induced cytotoxicity in human Hep3B cells assessed as LDH release at 100 uM treated for 5 hrs with 15 mU/ml GOX challenge by spectrophotometric method (reference value: 60.94 +/- 1.18%); format: functional
[20] = system: Hep 3B2; experiment: Cytoprotective activity against GOX-induced cytotoxicity in human Hep3B cells assessed as decrease in LDH release treated for 5 hrs with 15 mU/ml GOX challenge by spectrophotometric method; format: functional, cell-based
[21] = system: NIH3T3; experiment: Cytoprotective activity against GOX-induced cytotoxicity in mouse NIH/3T3 cells assessed as LDH release at 0.1 uM treated for 5 hrs with 15 mU/ml GOX challenge by spectrophotometric method (reference value: 63.34 +/- 1.85%); format: functional
[22] = system: NIH3T3; experiment: Cytoprotective activity against GOX-induced cytotoxicity in mouse NIH/3T3 cells assessed as LDH release at 1 uM treated for 5 hrs with 15 mU/ml GOX challenge by spectrophotometric method (reference value: 63.34 +/- 1.85%); format: functional
[23] = system: NIH3T3; experiment: Cytoprotective activity against GOX-induced cytotoxicity in mouse NIH/3T3 cells assessed as LDH release at 10 uM treated for 5 hrs with 15 mU/ml GOX challenge by spectrophotometric method (reference value: 63.34 +/- 1.85%); format: functional
[24] = system: NIH3T3; experiment: Cytoprotective activity against GOX-induced cytotoxicity in mouse NIH/3T3 cells assessed as LDH release at 100 uM treated for 5 hrs with 15 mU/ml GOX challenge by spectrophotometric method (reference value: 63.34 +/- 1.85%); format: functional
[25] = system: NIH3T3; experiment: Cytoprotective activity against GOX-induced cytotoxicity in mouse NIH/3T3 cells assessed as decrease in LDH release treated for 5 hrs with 15 mU/ml GOX challenge by spectrophotometric method; format: functional, cell-based
[26] = system: Hep 3B2; experiment: Cytotoxicity against human Hep3B cells assessed as effect on cell attachment at 0.1 to 100 uM measured every day during 4 days incubation period by microscopic method; format: cell-based; conditions: hep 3b2, 96 h; outline: as §1
[27] = system: Hep 3B2; experiment: Cytotoxicity against human Hep3B cells assessed as effect on cell morphology at 0.1 to 100 uM measured every day during 4 days incubation period by microscopic method; format: cell-based; conditions: hep 3b2, 96 h; outline: as §1

SMILES: CC(C)=CCCC(C)(O)C1Cc2c(O)ccc(C(=O)/C=C/c3ccc(O)cc3)c2O1 (centres undefined)
- viability at 0.1 µM [1]: 100%
- viability at 1 µM [2]: 102%
- viability at 10 µM [3]: 104%
- viability at 100 µM [4]: 113%
- Activity [5]: Dose-dependent effect
- viability at 0.1 µM [6]: 42.9%
- viability at 100 µM [7]: 76%
- viability at 1 µM [8]: 49%
- viability at 10 µM [9]: 62.1%
- viability at 0.1 µM [10]: 43.5%
- Activity [11]: Dose-dependent effect
- viability at 1 µM [12]: 44.4%
- viability at 10 µM [13]: 57.5%
- viability at 100 µM [14]: 77.8%
- Activity [15]: Dose-dependent effect
- Activity [16]: 25.13%
- Activity [17]: 19.53%
- Activity [18]: 19.08%
- Activity [19]: 8.14%
- Activity [20]: Dose-dependent effect
- Activity [21]: 27.7%
- Activity [22]: 21.87%
- Activity [23]: 15%
- Activity [24]: 12.35%
- Activity [25]: Dose-dependent effect
- Activity [26]: Non-Toxic
- Activity [27]: Non-Toxic

SMILES: O=C1CC(c2ccc(O)cc2)Oc2cc(O)ccc21 (racemic)
- viability at 0.1 µM [1]: 100%
- viability at 1 µM [2]: 104%
- viability at 10 µM [3]: 112%
- viability at 100 µM [4]: 135%
- Activity [5]: Dose-dependent effect
- viability at 0.1 µM [6]: 70.7%
- viability at 100 µM [7]: 112%
- viability at 1 µM [8]: 88.4%
- viability at 10 µM [9]: 98.8%
- viability at 0.1 µM [10]: 74.1%
- Activity [11]: Dose-dependent effect
- viability at 1 µM [12]: 88.4%
- viability at 10 µM [13]: 111%
- viability at 100 µM [14]: 126%
- Activity [15]: Dose-dependent effect
- Activity [16]: 11.57%
- Activity [17]: 6.83%
- Activity [18]: 4.93%
- Activity [19]: 3.82%
- Activity [20]: Dose-dependent effect
- Activity [21]: 18.42%
- Activity [22]: 7.85%
- Activity [23]: 5.51%
- Activity [24]: 2.63%
- Activity [25]: Dose-dependent effect
- Activity [26]: Non-Toxic
- Activity [27]: Non-Toxic
